Data on one molecule can be found in ChEMBL document CHEMBL4049413, “High-content screen using zebrafish (Danio rerio) embryos identifies a novel kinase activator and inhibitor” (Bioorg Med Chem Lett, 2017).

Calls of active or inactive are those of the source. The calls are words filed in the database; no cut-off is given here.

As a reminder, the IC50 is the concentration that gives 50% inhibition. Usually EC50 stands for the concentration needed to bring the measured effect to its halfway point.

In data set [1] the target is Serine/threonine-protein kinase pim-3 (Homo sapiens, UniProt Q86V86). The data set can be described thus: Inhibition of human PIM3 using RSRHSSYPAGT as substrate in presence of [gamma-33P]-ATP.
The target of data set [2] is Death-associated protein kinase 1 (Homo sapiens, UniProt P53355). The data set can be described thus: Activation of human DAPK1 using KKLNRTLSFAEPG as substrate in presence of [gamma-33P]-ATP.
Death-associated protein kinase 1, sequence (P53355 whole entry): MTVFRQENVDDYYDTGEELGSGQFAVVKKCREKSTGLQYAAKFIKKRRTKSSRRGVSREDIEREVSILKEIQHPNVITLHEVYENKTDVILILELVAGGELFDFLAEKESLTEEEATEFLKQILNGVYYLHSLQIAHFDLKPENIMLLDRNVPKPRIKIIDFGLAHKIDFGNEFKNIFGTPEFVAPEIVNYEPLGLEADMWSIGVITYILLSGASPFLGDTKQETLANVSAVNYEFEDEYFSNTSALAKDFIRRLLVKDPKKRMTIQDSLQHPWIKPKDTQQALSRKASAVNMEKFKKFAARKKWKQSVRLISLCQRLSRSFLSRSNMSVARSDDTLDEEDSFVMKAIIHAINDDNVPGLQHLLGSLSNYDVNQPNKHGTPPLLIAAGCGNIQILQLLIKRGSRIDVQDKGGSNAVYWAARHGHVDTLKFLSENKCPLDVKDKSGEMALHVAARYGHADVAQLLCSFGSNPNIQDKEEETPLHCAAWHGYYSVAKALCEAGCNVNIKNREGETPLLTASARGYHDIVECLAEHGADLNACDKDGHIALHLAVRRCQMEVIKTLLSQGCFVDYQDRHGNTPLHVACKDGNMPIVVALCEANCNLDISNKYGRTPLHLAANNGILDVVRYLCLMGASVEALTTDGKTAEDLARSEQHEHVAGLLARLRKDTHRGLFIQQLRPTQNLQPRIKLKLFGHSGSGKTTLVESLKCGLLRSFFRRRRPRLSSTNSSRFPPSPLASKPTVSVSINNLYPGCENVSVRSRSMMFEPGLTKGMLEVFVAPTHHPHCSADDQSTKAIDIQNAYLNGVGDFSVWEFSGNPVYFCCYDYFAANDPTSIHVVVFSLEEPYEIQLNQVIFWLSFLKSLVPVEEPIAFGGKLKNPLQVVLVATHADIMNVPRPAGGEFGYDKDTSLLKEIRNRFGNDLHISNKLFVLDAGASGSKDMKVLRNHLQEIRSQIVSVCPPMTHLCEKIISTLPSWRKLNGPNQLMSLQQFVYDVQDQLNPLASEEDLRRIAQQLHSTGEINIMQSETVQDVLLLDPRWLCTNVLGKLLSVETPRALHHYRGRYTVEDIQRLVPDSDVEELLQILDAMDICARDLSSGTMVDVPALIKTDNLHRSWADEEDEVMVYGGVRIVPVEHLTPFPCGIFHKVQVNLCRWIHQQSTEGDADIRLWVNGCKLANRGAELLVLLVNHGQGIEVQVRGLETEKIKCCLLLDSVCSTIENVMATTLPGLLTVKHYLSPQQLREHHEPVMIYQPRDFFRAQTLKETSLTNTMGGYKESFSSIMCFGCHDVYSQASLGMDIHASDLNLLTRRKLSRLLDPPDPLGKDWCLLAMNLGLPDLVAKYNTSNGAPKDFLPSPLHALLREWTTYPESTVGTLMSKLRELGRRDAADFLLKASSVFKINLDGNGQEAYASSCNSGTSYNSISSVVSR
A further data set addresses Albumin (Bos taurus, UniProt P02769). The data set can be described thus: Binding affinity to bovine serum albumin by tryptophan quenching based HTS assay. It is filed as ADME. Summed up: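 Bovine serum albumin binding screened in HTS format by quenching of intrinsic BSA tryptophan fluorescence, Ex/Em 280/340 nm; IC50 derived from the quenching response.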
The species named for data set [3] is Danio rerio. The data set can be described thus: Induction of morphological changes in 6 hrs post fertilized zebra fish embryo assessed as defect in notochord development up to 200 uM by microscopic method. It is filed as functional. Summed up:
(§1)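 Embryos staged and placed in 12-well plates in E3 medium with 1% DMSO within 6 hpf, ~30 embryos per well. Continuous exposure from 6–30 hpf at varied concentrations up to 200 uM. For the timing window, 100 uM exposure began at different developmental times and all embryos were scored at 30 hpf. Notochord, somite and tail phenotypes were scored by microscopy.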

The species named for data set [4] is Danio rerio. The data set can be described thus: Induction of morphological changes in 6 hrs post fertilized zebra fish embryo assessed as defect in tail musculature by measuring downward c-bend of body axis up to 200 uM by microscopic method. The class given is functional. In a few lines:
as §1

For a further data set, the species on record is Homo sapiens. The data set can be described thus: Substrate activity at P-gp in human […] cells assessed as intracellular rhodamine123 accumulation at 50 uM after 2 hrs by fluorescence-based HTS assay. It is filed as cell-based. Summed up:
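MDA-MB-231 breast cancer cells in 96-well plates were pretreated with compound for 2 h, then intracellular rhodamine 123 accumulation was measured by fluorescence (Ex/Em 485/528). Verapamil at 20 uM served as positive control.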

For data set [5], the species on record is Danio rerio. The data set can be described thus: Induction of morphological changes in 30 hrs post fertilized zebra fish embryo assessed as defect in notochord development up to 200 uM by microscopic method. The class given is functional. In a few lines: as §1
The species entered for data set [6] is Danio rerio. The data set can be described thus: Induction of morphological changes in 30 hrs post fertilized zebra fish embryo assessed as defect in tail musculature by measuring downward c-bend of body axis up to 200 uM by microscopic method. It is filed as functional. Summed up:
as §1

The species named for data set [7] is Danio rerio. The data set can be described thus: Induction of morphological changes in 6 to 14 hrs post fertilized zebra fish embryo assessed as defect in notochord development at 100 uM by microscopic method. It is filed as functional. In a few lines: as §1
Data set [8] is filed under the species Danio rerio. The data set can be described thus: Induction of morphological changes in 6 to 14 hrs post fertilized zebra fish embryo assessed as defect in somite development at 100 uM by microscopic method. It is filed as functional. In a few lines: as §1
For data set [9], the species on record is Danio rerio. The data set can be described thus: Induction of morphological changes in 22 hrs post fertilized zebra fish embryo at 100 uM by microscopic method. The class given is functional. In a few lines:
as §1

Data set [10] is filed under the species Danio rerio. The data set can be described thus: Induction of morphological changes in 14 hrs post fertilized zebra fish embryo assessed as defect in notochord development at 100 uM by microscopic method. The class given is functional. Summed up:
as §1

For data set [11], the species on record is Danio rerio. The data set can be described thus: Induction of morphological changes in 14 hrs post fertilized zebra fish embryo assessed as defect in somite development at 100 uM by microscopic method. The class given is functional. In a few lines: as §1
The species named for data set [12] is Danio rerio. The data set can be described thus: Toxicity in 6 to 30 hrs post fertilized zebra fish embryo assessed as death at 200 uM by microscopic method. The conditions noted are these: zebrafish. Summed up:
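Staged zebrafish embryos placed in 12-well plates in E3 embryo medium within 6 hpf and exposed from 6 to 30 hpf in E3 with 1% DMSO, with or without compound, ~30 embryos per group (at most 30 per well). Wells were inspected under a dissecting microscope, and death was scored as loss of embryonic structure.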

For data set [13], the species on record is Danio rerio. The data set can be described thus: Induction of morphological changes in 30 to 48 hrs post fertilized zebra fish embryo by microscopic method. The class given is functional.
The target in data set [14] is Serine/threonine-protein kinase pim-1 (Homo sapiens) (UniProt P11309). The data set can be described thus: Inhibition of human PIM1 using KKRNRTLTK as substrate in presence of [gamma-33P]-ATP.
Serine/threonine-protein kinase pim-1 (Homo sapiens), sequence (P11309 whole entry, looked up): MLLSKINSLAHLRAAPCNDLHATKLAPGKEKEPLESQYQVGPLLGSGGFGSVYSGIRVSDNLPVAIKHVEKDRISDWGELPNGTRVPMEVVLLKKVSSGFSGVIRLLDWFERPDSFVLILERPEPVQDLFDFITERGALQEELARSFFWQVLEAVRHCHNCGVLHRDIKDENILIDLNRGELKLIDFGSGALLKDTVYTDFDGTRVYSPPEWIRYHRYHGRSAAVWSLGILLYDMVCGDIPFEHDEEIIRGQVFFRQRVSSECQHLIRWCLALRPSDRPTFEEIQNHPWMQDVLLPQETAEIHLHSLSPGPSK
Data set [15] deals with Serine/threonine-protein kinase pim-2 (Homo sapiens) (UniProt Q9P1W9). The data set can be described thus: Inhibition of human PIM2 using RSRHSSYPAGT as substrate in presence of [gamma-33P]-ATP.
Serine/threonine-protein kinase pim-2 (Homo sapiens), sequence (Q9P1W9 whole entry, looked up): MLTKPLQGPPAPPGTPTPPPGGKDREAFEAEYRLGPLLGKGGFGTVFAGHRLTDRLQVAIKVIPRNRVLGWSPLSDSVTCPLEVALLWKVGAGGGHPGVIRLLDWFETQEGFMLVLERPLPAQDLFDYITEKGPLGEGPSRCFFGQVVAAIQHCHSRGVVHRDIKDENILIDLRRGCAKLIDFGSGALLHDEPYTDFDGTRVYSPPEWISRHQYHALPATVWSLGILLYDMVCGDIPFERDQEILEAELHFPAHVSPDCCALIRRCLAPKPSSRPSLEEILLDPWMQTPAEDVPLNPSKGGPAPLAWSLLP
In data set [16] the target is Death-associated protein kinase 2 (Homo sapiens) (UniProt Q9UIK4). The data set can be described thus: Activation of human DAPK2 using KKLNRTLSFAEPG as substrate in presence of [gamma-33P]-ATP.
Death-associated protein kinase 2 (Homo sapiens), sequence (Q9UIK4 whole entry, looked up): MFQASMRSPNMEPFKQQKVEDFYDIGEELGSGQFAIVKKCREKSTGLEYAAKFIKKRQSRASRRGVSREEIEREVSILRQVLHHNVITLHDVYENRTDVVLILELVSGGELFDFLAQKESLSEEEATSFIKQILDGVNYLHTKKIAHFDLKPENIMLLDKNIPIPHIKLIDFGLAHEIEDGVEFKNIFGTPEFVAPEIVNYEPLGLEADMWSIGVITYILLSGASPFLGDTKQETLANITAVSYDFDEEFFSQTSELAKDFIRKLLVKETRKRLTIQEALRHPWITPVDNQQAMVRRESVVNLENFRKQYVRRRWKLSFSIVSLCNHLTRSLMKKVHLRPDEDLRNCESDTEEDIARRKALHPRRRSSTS
In data set [17] the target is Death-associated protein kinase 3 (Homo sapiens) (UniProt O43293). The data set can be described thus: Activation of human DAPK3 using KKLNRTLSFAEPG as substrate in presence of [gamma-33P]-ATP.
Death-associated protein kinase 3 (Homo sapiens), sequence (O43293 whole entry, looked up): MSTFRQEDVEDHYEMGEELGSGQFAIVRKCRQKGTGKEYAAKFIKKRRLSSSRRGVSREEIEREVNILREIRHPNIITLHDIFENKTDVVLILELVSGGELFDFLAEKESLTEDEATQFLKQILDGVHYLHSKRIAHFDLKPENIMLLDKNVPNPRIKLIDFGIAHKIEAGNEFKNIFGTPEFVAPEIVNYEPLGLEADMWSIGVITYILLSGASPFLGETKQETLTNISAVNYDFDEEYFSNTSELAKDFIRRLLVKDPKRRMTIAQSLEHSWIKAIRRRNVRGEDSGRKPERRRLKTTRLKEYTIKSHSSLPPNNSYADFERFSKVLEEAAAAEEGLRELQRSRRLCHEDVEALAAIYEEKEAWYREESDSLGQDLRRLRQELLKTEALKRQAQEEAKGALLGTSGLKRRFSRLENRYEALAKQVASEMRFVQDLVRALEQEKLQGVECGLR

Albumin, sequence (P02769 whole entry): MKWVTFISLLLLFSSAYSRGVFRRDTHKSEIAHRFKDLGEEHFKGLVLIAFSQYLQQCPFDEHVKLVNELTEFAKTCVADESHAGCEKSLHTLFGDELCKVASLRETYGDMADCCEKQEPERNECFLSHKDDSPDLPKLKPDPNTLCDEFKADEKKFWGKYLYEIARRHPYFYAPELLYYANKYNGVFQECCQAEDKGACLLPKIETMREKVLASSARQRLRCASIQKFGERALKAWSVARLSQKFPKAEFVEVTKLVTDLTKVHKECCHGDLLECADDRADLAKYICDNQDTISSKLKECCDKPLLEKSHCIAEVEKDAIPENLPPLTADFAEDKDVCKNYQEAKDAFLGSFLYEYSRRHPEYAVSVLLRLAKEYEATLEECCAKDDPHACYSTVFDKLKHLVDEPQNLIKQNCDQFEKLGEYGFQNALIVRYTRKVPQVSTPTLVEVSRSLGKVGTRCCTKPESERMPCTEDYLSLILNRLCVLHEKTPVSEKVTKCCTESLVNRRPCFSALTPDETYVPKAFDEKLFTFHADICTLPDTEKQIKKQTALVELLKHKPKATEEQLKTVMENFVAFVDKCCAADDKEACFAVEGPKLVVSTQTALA

Turning to `O=C(COc1cccc2ccccc12)Nc1cccc(C(=O)O)c1`, the IC50 in [1] is 4.08 µM; on Albumin it was 23.3 µM. In addition, the EC50 in data set [2] was determined as 39.5 µM. For the same molecule, the outcome in the data set filed under Danio rerio [3], in the data set filed under Danio rerio [4], in the data set filed under Danio rerio [7] and in the data set listed under Danio rerio [8] was Active. Moreover, the result in the data set filed under Homo sapiens, in the data set listed under Danio rerio [5], in the data set listed under Danio rerio [6], in the data set listed under Danio rerio [9], in the data set filed under Danio rerio [10] and in the data set filed under Danio rerio [11] was inactive. The result (in the data set listed under Danio rerio [13]; in [16]; in data set [17]) was inactive. The Activity entry in the data set filed under Danio rerio [12] is listed as “Toxic”. Also, the inhibition entry in data set [14] and in data set [15] was “inactive” each time.
